# Laboratory results taken from ChEMBL document CHEMBL2331462, “Antiallodynic and analgesic effects of maslinic acid, a pentacyclic triterpenoid from Olea europaea” (J Nat Prod, 2013).
# Activity calls are given as the source filed them.
# Columns and labels:
# [1] = test system: Mus musculus; test: Analgesic activity in CD-1 mouse assessed as inhibition of acetic acid-induced writhing response at 64 to 256 mg/kg, sc measured after 30 mins; type: functional, organism-based
# Method in brief: (§1)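 Female CD-1 mice (25−30 g), dosed sc interscapularly in 2% Tween 80 in water (5 mL/kg), 30 min before ip 0.6% acetic acid (10 mL/kg). Writhes (torso stretches with back arching and leg extension) counted cumulatively over 30 min. Mean ± SEM of 8−12 mice per group versus vehicle, one-way ANOVA with Bonferroni.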
# [2] = test system: Mus musculus; test: Neurotoxicity in CD-1 mouse assessed as impairment in motor coordination at 512 mg/kg, sc measured up to 3 hrs by rotarod test; type: toxicity, organism-based; design: dose 512 mg/kg, route subcutaneous; conditions: in vivo
# Method in brief: (§2)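 Female CD-1 mice trained three times on an accelerating rotarod (4 to 40 rpm over 5 min) 24 h before testing. Sc dosing in 2% Tween 80; latency to fall (300 s cutoff) recorded just before and 30, 60, 120 and 180 min after injection. 8−12 mice per group, two-way repeated-measures ANOVA with Bonferroni.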
# [3] = test system: Mus musculus; test: Antiallodynic activity against capsaicin-induced secondary mechanical pain in sc dosed CD-1 mouse assessed as paw withdrawal-latency measured after 30 mins post compound administration; type: functional, organism-based
# Method in brief: (§3)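 Female CD-1 mice, sc dosing in 2% Tween 80 (5 mL/kg) 30 min before testing. Capsaicin (1 μg in 20 μL 1% DMSO) given ipl; 15 min later a 0.5 g force was applied with an electronic von Frey device ≥5 mm from the injection site toward the toes. Paw withdrawal latency recorded over three trials at 30 s intervals, 50 s cutoff. 8−12 mice per group, two-way ANOVA with Bonferroni.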
# [4] = test system: Mus musculus; test: Antinociceptive activity in CD-1 mouse assessed as reduction of formalin-induced inflammatory pain at 1 % administered topically 15 mins challenge measured after 10 to 50 mins; type: functional, organism-based
# Method in brief: (§4)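 Female CD-1 mice, unanesthetized and restrained. 0.1 g of a 1% compound-enriched Carbopol gel (1% Carbopol, 2% triethanolamine, 5% propylene glycol) or vehicle gel was spread on the plantar hindpaw, ipsilateral or contralateral, 15 min before intraplantar formalin (20 μL, 5%). Licking/biting time scored for phase 1 (0−5 min) and phase 2 (10−50 min). 8−12 mice per group.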
# [5] = test system: Mus musculus; test: Antinociceptive activity in CD-1 mouse assessed as reduction of formalin-induced inflammatory pain at 1 % administered topically 15 mins challenge measured up to 5 mins; type: functional, organism-based; method in brief: as §4
# [6] = test system: Mus musculus; test: Neurotoxicity in CD-1 mouse assessed as impairment in motor coordination at 64 mg/kg, sc measured up to 3 hrs by rotarod test; type: toxicity, organism-based; design: dose 64 mg/kg, route subcutaneous; conditions: in vivo; method in brief: as §2
# [7] = test system: Mus musculus; test: Antiallodynic activity against capsaicin-induced secondary mechanical pain in CD-1 mouse assessed as paw withdrawal-latency at 64 mg/kg, sc measured after 30 mins post compound administration; type: functional, organism-based; design: dose 64 mg/kg; method in brief: as §3
# [8] = test system: Mus musculus; test: Neurotoxicity in CD-1 mouse assessed as impairment in motor coordination at 8 mg/kg, sc measured up to 3 hrs by rotarod test; type: toxicity, organism-based; design: dose 8 mg/kg, route subcutaneous; conditions: in vivo; method in brief: as §2
# [9] = test system: Mus musculus; test: Analgesic activity in CD-1 mouse assessed as inhibition of acetic acid-induced writhing response at 100 mg/kg, sc measured after 30 mins; type: functional, organism-based; design: dose 100 mg/kg; method in brief: as §1
# [10] = test system: Mus musculus; test: Antinociceptive activity in CD-1 mouse assessed as reduction of formalin-induced inflammatory pain at 100 mg/kg, sc administered 15 mins challenge measured after 10 to 50 mins; type: functional, organism-based; design: dose 100 mg/kg
# [11] = test system: Mus musculus; test: Antinociceptive activity in CD-1 mouse assessed as reduction of formalin-induced inflammatory pain at 100 mg/kg, sc administered 15 mins challenge measured up to 5 mins; type: functional, organism-based; design: dose 100 mg/kg
# [12] = test system: Mus musculus; test: Antiallodynic activity against capsaicin-induced secondary mechanical pain in CD-1 mouse assessed as paw withdrawal-latency at 100 mg/kg, sc measured after 30 mins post compound administration; type: functional, organism-based; design: dose 100 mg/kg; method in brief: as §3
structure (smiles),measurement,setting,value
CC1(C)CC[C@]2(C(=O)O)CC[C@]3(C)C(=CC[C@@H]4[C@@]5(C)C[C@@H](O)[C@H](O)C(C)(C)[C@@H]5CC[C@]43C)[C@@H]2C1 [MASLINIC ACID],inhibition,[1],Active
same,Activity,[2],Non-toxic
same,Activity,[3],Dose-dependent effect
same,Activity,[4],Active
same,Activity,[5],inactive
CC(C)C[C@H](CN)CC(=O)O [PREGABALIN],Activity,[6],Toxic
same,Activity,[7],Active
NCC(CC(=O)O)c1ccc(Cl)cc1 (configuration not stated) [BACLOFEN],Activity,[8],Toxic
CC(C)Cc1ccc(C(C)C(=O)O)cc1 (configuration not stated),inhibition,[9],Active
same,Activity,[10],Active
same,Activity,[11],inactive
same,Activity,[12],inactive
